From ChEMBL document CHEMBL1154683, “Bis(dialkylaminethiocarbonyl)disulfides as potent and selective monoglyceride lipase inhibitors” (J Med Chem, 2009) come the findings set out here.

Assay [1] has as its target Monoglyceride lipase (Homo sapiens, UniProt Q99685, C208A). Kind of assay: Inhibition of human MGL C208A mutant using [3H]2-oleoylglycerol substrate.
Assay [2] deals with T1, Fatty-acid amide hydrolase 1 (Homo sapiens, UniProt O00519).
T1 sequence (O00519 whole entry): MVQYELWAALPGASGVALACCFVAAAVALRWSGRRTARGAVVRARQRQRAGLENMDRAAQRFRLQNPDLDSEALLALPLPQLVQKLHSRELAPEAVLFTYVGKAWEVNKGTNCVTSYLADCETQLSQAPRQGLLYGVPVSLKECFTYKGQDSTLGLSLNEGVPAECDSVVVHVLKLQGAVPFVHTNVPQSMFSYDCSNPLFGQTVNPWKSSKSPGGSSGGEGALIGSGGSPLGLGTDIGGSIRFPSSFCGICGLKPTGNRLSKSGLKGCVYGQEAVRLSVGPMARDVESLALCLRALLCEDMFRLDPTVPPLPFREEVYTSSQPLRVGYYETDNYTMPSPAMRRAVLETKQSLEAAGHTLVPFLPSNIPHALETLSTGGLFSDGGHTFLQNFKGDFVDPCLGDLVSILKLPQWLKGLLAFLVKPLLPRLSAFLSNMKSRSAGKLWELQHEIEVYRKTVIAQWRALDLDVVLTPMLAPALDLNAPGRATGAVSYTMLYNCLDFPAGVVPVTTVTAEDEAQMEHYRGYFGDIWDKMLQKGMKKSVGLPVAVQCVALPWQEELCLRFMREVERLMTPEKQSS
Put plainly: Inhibition of human recombinant FAAH-maltose binding protein.

In assay [3] the target is T2, Monoglyceride lipase (Homo sapiens) (UniProt Q99685).
T2 sequence (whole entry): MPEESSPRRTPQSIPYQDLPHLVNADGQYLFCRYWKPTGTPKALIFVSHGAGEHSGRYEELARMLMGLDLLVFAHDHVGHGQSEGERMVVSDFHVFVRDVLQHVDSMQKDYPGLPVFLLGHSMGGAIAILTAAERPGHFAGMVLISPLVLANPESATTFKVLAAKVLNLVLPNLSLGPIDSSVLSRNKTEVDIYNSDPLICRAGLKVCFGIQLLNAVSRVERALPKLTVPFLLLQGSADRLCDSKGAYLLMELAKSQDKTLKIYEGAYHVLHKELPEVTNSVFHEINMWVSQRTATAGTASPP
Put plainly: Inhibition of human MGL activity using [3H]2-oleoylglycerol substrate at 100 nM measured upto 1 hr by high dilution reversibility assay. A digest of the protocol: (§1)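 Recombinant human MGL preincubated with inhibitor at 30, 10 or 3 μM, then diluted 300-fold before substrate addition, giving 100, 33.3 and 10 nM during the activity read. Activity was followed up to 1 h postdilution and compared with a DMSO-preincubated control.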

In assay [4] the target is Monoglyceride lipase (Homo sapiens, UniProt Q99685, C242A). Kind of assay: Inhibition of human MGL C242A mutant using [3H]2-oleoylglycerol substrate.
Chain of Monoglyceride lipase (Homo sapiens, UniProt Q99685, C242A) (Q99685 whole entry C242A): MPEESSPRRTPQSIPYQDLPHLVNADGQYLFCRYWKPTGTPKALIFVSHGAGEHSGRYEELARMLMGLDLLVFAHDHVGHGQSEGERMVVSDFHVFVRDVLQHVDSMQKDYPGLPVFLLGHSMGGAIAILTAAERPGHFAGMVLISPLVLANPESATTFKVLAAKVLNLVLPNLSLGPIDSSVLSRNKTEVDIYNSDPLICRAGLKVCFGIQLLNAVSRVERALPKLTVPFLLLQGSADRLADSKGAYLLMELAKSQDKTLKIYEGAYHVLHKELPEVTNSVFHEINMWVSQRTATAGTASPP
For assay [5], the target named is T2, Monoglyceride lipase (Homo sapiens). Put plainly: Inhibition of human MGL activity using [3H]2-oleoylglycerol substrate assessed as reversible enzyme activity in presence of 1,4-dithio-DL-threitol. A digest of the protocol:
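Recombinant human MGL incubated with inhibitor to allow disulfide bond formation. DTT (10^-2 M) was then added before substrate addition and the MGL activity read.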

The target is the same in assay [6]. Kind of assay: Inhibition of human MGL activity using [3H]2-oleoylglycerol substrate at 10 uM by liquid scintillation counting. A digest of the protocol:
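Single-point screen on recombinant human MGL at 10 μM, with a parallel screen at 100 μM.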

Assay [7] concerns the target T3, Aldehyde dehydrogenase, mitochondrial (Rattus norvegicus, UniProt P11884).
T3 sequence (P11884 whole entry): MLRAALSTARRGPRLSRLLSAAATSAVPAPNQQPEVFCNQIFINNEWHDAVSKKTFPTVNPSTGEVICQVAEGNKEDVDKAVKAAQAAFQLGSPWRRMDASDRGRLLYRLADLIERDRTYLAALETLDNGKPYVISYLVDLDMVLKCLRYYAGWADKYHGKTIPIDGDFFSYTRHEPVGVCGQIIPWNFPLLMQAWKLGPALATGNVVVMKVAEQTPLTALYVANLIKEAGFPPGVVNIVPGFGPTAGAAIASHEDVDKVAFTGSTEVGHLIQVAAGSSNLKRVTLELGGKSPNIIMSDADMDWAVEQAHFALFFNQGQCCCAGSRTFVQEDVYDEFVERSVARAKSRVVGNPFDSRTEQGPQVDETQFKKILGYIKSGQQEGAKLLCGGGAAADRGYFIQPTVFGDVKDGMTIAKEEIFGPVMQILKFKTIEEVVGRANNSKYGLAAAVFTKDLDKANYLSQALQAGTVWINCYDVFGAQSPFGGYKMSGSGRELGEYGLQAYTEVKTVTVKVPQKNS
Put plainly: Inhibition of recombinant rat ALDH activity in liver mitochondria.

Assay [8] addresses T2, Monoglyceride lipase (Homo sapiens). Put plainly: Inhibition of human MGL activity using [3H]2-oleoylglycerol substrate at 33.3 nM measured upto 1 hr by high dilution reversibility assay. A digest of the protocol:
as §1

The target of assay [9] is T4, Monoglyceride lipase (Homo sapiens, UniProt Q99685).
T4 sequence (Q99685 whole entry): T2 sequence (whole entry)
Put plainly: Inhibition of human MGL activity using [3H]2-oleoylglycerol substrate by liquid scintillation counting. A digest of the protocol: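 Recombinant human MGL was used, and inhibition was expressed as pIC50.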

Assay [10] deals with T5, Monoglyceride lipase (Homo sapiens), Q99685 [C208A,C242A].
T5 sequence (whole entry): T2 sequence (whole entry) with C208A, C242A
Put plainly: Inhibition of human MGL C208A/C242A double mutant using [3H]2-oleoylglycerol substrate.

Assay [11] concerns the target T2, Monoglyceride lipase (Homo sapiens). Put plainly: Inhibition of human MGL activity using [3H]2-oleoylglycerol substrate at 10 nM measured upto 1 hr by high dilution reversibility assay. A digest of the protocol:
as §1

As a reminder, the IC50 is the concentration needed to halve the response being measured. For orientation: inhibition means the relative decrease from the control value, in per cent. Read a high inhibition as a response far below the control.

Substitutions are numbered along the chain they refer to. Calls of active or inactive are those of the source. The calls are words filed in the database; no cut-off is given here. A value given as a limit tells only on which side of the number the result lay.

Chain of Monoglyceride lipase (Homo sapiens, UniProt Q99685, C208A) (Q99685 whole entry C208A): as the sequence (Q99685 whole entry C242A) above, with C208A, A242C counted along it

Take `CN1CCN(C(=S)SSC(=S)N2CCN(C)CC2)CC1`: the concentration for half-maximal inhibition (IC50) was 8.32 µM on Monoglyceride lipase [1]; 200 µM in [2]; 0.302 µM against Monoglyceride lipase [4]; 15.8 µM in assay [7]; 0.11 µM against Monoglyceride lipase [9]. For the same compound, the result in assay [3], in assay [5], in assay [8] and in [11] was Active. This compound also had an inhibition in assay [6] of more than 50%. In assay [10], the outcome was inactive.
